The species entered for assay [1] is Homo sapiens. Kind of assay: In vitro inhibition of U-46,619-induced aggregation of unwashed human platelets. In kind it is functional. As to conditions: for Kb: Homo sapiens, read-out: pA2 (converted). The method, boiled down:
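Citrated (3.2%) human venous blood spun at 200g for 10 min. Platelet-rich plasma aggregated with U46619 with or without several antagonist concentrations.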

Assay [2] concerns the target T1, Thromboxane-A synthase (Homo sapiens, UniProt P24557).
T1 sequence (P24557 whole entry): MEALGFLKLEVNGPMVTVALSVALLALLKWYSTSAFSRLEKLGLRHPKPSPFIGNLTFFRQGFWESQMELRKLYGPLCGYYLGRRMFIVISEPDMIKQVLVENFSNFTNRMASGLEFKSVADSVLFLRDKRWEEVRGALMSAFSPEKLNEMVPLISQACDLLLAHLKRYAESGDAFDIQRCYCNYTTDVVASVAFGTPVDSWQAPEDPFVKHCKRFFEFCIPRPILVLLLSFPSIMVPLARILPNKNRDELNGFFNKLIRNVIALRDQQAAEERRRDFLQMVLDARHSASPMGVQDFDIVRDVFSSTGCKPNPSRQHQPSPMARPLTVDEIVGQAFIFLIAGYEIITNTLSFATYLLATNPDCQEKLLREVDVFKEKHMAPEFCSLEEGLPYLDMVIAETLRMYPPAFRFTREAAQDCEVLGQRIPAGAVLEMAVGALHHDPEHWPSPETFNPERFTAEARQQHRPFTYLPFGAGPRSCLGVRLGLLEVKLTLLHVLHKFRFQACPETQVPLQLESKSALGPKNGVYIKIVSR
Put plainly: In vitro Inhibition of thromboxane synthase from human blood platelet microsomes. The method, boiled down:
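Human blood platelet microsomes incubated with [1-14C]arachidonic acid with or without inhibitor. Conversion to labeled thromboxane B2 quantified radiochromatographically. n = 2.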

Assay [3] addresses T2, Prostacyclin synthase (Homo sapiens, UniProt Q16647).
T2 sequence (Q16647 whole entry): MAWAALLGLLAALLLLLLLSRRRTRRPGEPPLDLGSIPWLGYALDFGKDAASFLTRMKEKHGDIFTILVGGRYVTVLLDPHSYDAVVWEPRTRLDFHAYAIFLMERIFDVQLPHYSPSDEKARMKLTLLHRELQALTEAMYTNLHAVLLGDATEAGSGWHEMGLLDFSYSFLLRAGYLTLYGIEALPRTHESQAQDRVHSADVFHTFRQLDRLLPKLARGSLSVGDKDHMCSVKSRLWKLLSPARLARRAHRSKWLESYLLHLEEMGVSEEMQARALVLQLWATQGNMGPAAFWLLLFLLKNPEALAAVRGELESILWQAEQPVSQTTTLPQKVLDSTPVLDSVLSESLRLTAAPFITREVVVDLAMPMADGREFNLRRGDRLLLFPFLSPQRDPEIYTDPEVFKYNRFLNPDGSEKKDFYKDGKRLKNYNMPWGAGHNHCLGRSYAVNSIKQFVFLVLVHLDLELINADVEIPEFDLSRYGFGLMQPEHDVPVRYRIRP
Kind of assay: In vitro inhibition of Prostaglandin I2 synthase in cultured human endothelial cells.

Broadly, the IC50 is the midpoint of a concentration-inhibition curve. A lower IC50 goes with greater potency in that assay. Usually pA2 stands for a measure of antagonist potency on a negative log scale.

As to `O=C(O)CC/C=C\CC1COC(c2ccc(Cl)c(Cl)c2)OC1c1cccnc1` (stereo not given), the Kb in assay [1] is 776 nM. Besides, the IC50 was 42 nM in assay [2] and 9000 nM in assay [3].
`O=C(O)CC/C=C\CC1COC(c2ccco2)OC1c1cccnc1` (stereo not given): in assay [1], the Kb was 1260 nM. Also, the IC50 in assay [2] was 164 nM.
With `O=C(O)CC/C=C\CC1COC(c2ccccc2Cl)OC1c1cccnc1` (stereo not given), the Kb in assay [1] is 759 nM. In assay [2], this compound showed an IC50 of 48 nM.
With `COc1ccc(OC(C)(C)C2OCC(C/C=C\CCC(=O)O)C(c3cccnc3)O2)cc1` (stereo not given), the Kb in assay [1] was 302 nM. Also, the IC50 in assay [2] was 41 nM; in assay [3] it was over 100000 nM.
Consider `CC(C)(Oc1ccc(C#N)cc1)C1OCC(C/C=C\CCC(=O)O)C(c2cccnc2)O1` (stereo not given), for which the Kb in assay [1] is 129 nM. Also, the values for the IC50 in assay [2] and in assay [3] were 46 nM and 4000 nM, respectively.
The like results for `CC(C)(Oc1ccccc1Br)C1OCC(C/C=C\CCC(=O)O)C(c2cccnc2)O1` (stereo not given) were, in that order, 63.1 nM, 29 nM and 7000 nM.
On to `CC(C)(C1OCC(C/C=C\CCC(=O)O)C(c2cccnc2)O1)S(=O)(=O)c1ccccc1` (stereo not given), for which the Kb in assay [1] is 3160 nM. The IC50 in assay [2] was 40 nM.
Regarding `CC(C)(Oc1ccc(S(C)(=O)=O)cc1)C1OCC(C/C=C\CCC(=O)O)C(c2cccnc2)O1` (stereo not given), the Kb in assay [1] is 91.2 nM. The IC50 was found to be 34 nM in assay [2] and 8000 nM in assay [3].
In the case of `O=C(O)CC/C=C\CC1COC(c2ccc(Cl)cc2Cl)OC1c1cccnc1` (stereo not given), the Kb in assay [1] is 891 nM. Besides, the values for the IC50 in assay [2] and in assay [3] were 42 nM and 2500 nM, respectively.
Regarding `COc1ccccc1OC(C)(C)C1OCC(C/C=C\CCC(=O)O)C(c2cccnc2)O1` (stereo not given), the Kb in assay [1] was 224 nM. For the same compound, the IC50 in assay [2] turned out to be 60 nM; in assay [3] it was 51000 nM.
For the compound `O=C(O)CC/C=C\CC1COC(c2ccsc2)OC1c1cccnc1` (stereo not given), in assay [1], the Kb was 1580 nM. The compound further registered an IC50 in assay [2] of 500 nM.
As for `COC(=O)c1ccccc1OC(C)(C)C1OCC(C/C=C\CCC(=O)O)C(c2cccnc2)O1` (stereo not given), the Kb in assay [1] was 64.6 nM. The IC50 in assay [2] was found to be 66 nM; in assay [3], 73000 nM.
For `N#Cc1ccc(C2OCC(C/C=C\CCC(=O)O)C(c3cccnc3)O2)cc1` (stereo not given), the Kb in assay [1] was 1290 nM. The IC50 in assay [2] was 24 nM; in assay [3] it was over 100000 nM.
In the same order, the values of `CC(C)(Oc1ccccc1F)C1OCC(C/C=C\CCC(=O)O)C(c2cccnc2)O1` (stereo not given) are 166 nM, 45 nM and under 1000 nM.
In assay [1], `CC(C)(Oc1ccc(Br)cc1)C1OCC(C/C=C\CCC(=O)O)C(c2cccnc2)O1` (stereo in doubt; 7p) registered a pA2 of 5.61. The IC50 in assay [2] was over 10000 nM; in assay [3] it was under 1000 nM.
Turning to `CSc1ccc(OC(C)(C)C2OCC(C/C=C\CCC(=O)O)C(c3cccnc3)O2)cc1` (stereo not given), the Kb in assay [1] was 372 nM. Besides, the IC50 in assay [2] was 39 nM; in assay [3], 32000 nM.
`CC(C)(Sc1ccccc1C#N)C1OCC(C/C=C\CCC(=O)O)C(c2cccnc2)O1` (stereo not given): the Kb in assay [1] is 316 nM. This compound registered an IC50 in assay [2] of 40 nM.
In the case of `CC(C)(Oc1ccc(F)cc1C#N)C1OCC(C/C=C\CCC(=O)O)C(c2cccnc2)O1` (stereo not given), the Kb in assay [1] is 0.708 nM. Also, the half-maximal inhibitory concentration (IC50) in assay [2] came to 15 nM; in assay [3], 37000 nM.
Regarding `O=C(O)CC/C=C\CC1COC(c2cccc3ccccc23)OC1c1cccnc1` (stereo not given), the Kb in assay [1] is 631 nM. This compound registered an IC50 in assay [2] of 40 nM.
The like results for `O=C(O)CC/C=C\CC1COC(c2ccc(C(F)(F)F)cc2)OC1c1cccnc1` (stereo not given) were, in that order, 1780 nM and 44 nM.
For `Cc1ccc(OC(C)(C)C2OCC(C/C=C\CCC(=O)O)C(c3cccnc3)O2)c(C#N)c1` (stereo in doubt; 7af), the Kb in assay [1] is 3.98 nM. The values for the IC50 in assay [2] and in assay [3] were 25 nM and 12000 nM, respectively.
For the compound `CC(C)(Oc1ccccc1S(C)(=O)=O)C1OCC(C/C=C\CCC(=O)O)C(c2cccnc2)O1` (stereo not given), in assay [1], the Kb is 589 nM. In addition, the concentration for half-maximal inhibition (IC50) in assay [2] was determined as 45 nM; in assay [3], 2000 nM.
Take `CSc1ccccc1OC(C)(C)C1OCC(C/C=C\CCC(=O)O)C(c2cccnc2)O1` (stereo not given): the Kb in assay [1] is 89.1 nM. In addition, the half-inhibitory concentration (IC50) is 36 nM in assay [2] and over 100000 nM in assay [3].
Regarding `CC(C)(C)c1ccc(OC(C)(C)C2OCC(C/C=C\CCC(=O)O)C(c3cccnc3)O2)cc1` (stereo not given), the Kb in assay [1] is 1910 nM. In assay [2], the IC50 was 280 nM.
For the compound `CC(C)(Oc1ccccc1)C1OCC(C/C=C\CCC(=O)O)C(c2cccnc2)O1` (stereo not given), the Kb in assay [1] was 75.9 nM. In addition, the IC50 in assay [2] was found to be 52 nM; in assay [3], 75000 nM.
As for `CC(C)(Cc1ccccc1)C1OCC(C/C=C\CCC(=O)O)C(c2cccnc2)O1` (stereo not given), the Kb in assay [1] was 513 nM. In addition, the concentration for half-maximal inhibition (IC50) in assay [2] came to 12 nM; in assay [3], 13000 nM.
For the compound `O=C(O)CC/C=C\CC1COC(c2cccs2)OC1c1cccnc1` (stereo not given), the Kb in assay [1] was 1000 nM. Further, half-maximal inhibition in assay [2] (IC50) required 71 nM.
For the compound `CC(C)(Cc1ccccc1C#N)C1OCC(C/C=C\CCC(=O)O)C(c2cccnc2)O1` (stereo not given), the Kb in assay [1] was 27.5 nM. For the same compound, the IC50 was found to be 37 nM in assay [2] and 14000 nM in assay [3].
In the same order, the values of `Cc1cccc(C#N)c1OC(C)(C)C1OCC(C/C=C\CCC(=O)O)C(c2cccnc2)O1` (stereo not given) are 25.1 nM, 90 nM and 60000 nM.
As for `CC(C)(Oc1cccc(F)c1)C1OCC(C/C=C\CCC(=O)O)C(c2cccnc2)O1` (stereo not given), in assay [1], the Kb is 126 nM. For the same compound, the IC50 came to 26 nM in assay [2] and 40000 nM in assay [3].
`CC(C)(Cc1ccc(F)cc1C#N)C1OCC(C/C=C\CCC(=O)O)C(c2cccnc2)O1` (stereo not given): in assay [1], the Kb was 2.19 nM. In addition, the IC50 was under 10 nM in assay [2] and 7000 nM in assay [3].
`O=C(O)CCCC/C=C(\c1ccccc1)c1cccnc1` [(E)-ISBOGREL] yielded an IC50 in assay [3] of over 100000 nM.
In the case of `COc1ccc(SC(C)(C)C2OCC(C/C=C\CCC(=O)O)C(c3cccnc3)O2)c([N+](=O)[O-])c1` (stereo not given), the Kb in assay [1] was 158 nM. The compound also displayed a 50% inhibitory concentration (IC50) in assay [2] of 40 nM.
On to `CC(C)(Oc1ccc(F)cc1[N+](=O)[O-])C1OCC(C/C=C\CCC(=O)O)C(c2cccnc2)O1` (stereo not given), for which the Kb in assay [1] was 2.51 nM. In addition, the results for the IC50 in assay [2] and in assay [3] were 20 nM and 9000 nM, respectively.
In the case of `O=C(O)CC/C=C\C[C@@H]1CO[C@H](c2ccccc2Cl)O[C@@H]1c1ccccc1O`, the Kb in assay [1] is 6.92 nM. In assay [2], this compound had an IC50 of over 100000 nM.
As to `CC(C)(Oc1ccc(Br)cc1)C1OCC(C/C=C\CCC(=O)O)C(c2cccnc2)O1` (stereo in doubt; 7b), the pA2 in assay [1] is recorded as 6.42. Besides, the results for the half-inhibitory concentration (IC50) in assay [2] and in assay [3] were 51 nM and 3400 nM, respectively.
`Cc1ccc(OC(C)(C)C2OCC(C/C=C\CCC(=O)O)C(c3cccnc3)O2)c([N+](=O)[O-])c1` (stereo in doubt; 7y) returned a pA2 in assay [1] of under 5. In addition, in assay [2], the half-maximal inhibitory concentration (IC50) is over 10000 nM.
In the case of `O=C(O)CC/C=C\CC1COC(c2cccnc2)OC1c1cccnc1` (stereo not given), the Kb in assay [1] was 759 nM. This compound also gave an IC50 in assay [2] of 220 nM.
Take `Cc1ccc(SC(C)(C)C2OCC(C/C=C\CCC(=O)O)C(c3cccnc3)O2)c([N+](=O)[O-])c1` (stereo not given): in assay [1], the Kb was 158 nM. The compound further displayed an IC50 in assay [2] of 30 nM.
Turning to `O=C(O)CC/C=C\CC1COC(c2ccc3ccccc3c2)OC1c1cccnc1` (stereo not given), the Kb in assay [1] is 1780 nM. In assay [2], this compound returned an IC50 of 50 nM.
Consider `CC(C)(Sc1ccccc1)C1OCC(C/C=C\CCC(=O)O)C(c2cccnc2)O1` (stereo not given), for which the Kb in assay [1] was 200 nM. The IC50 in assay [2] was determined as 40 nM.

The values above are taken from ChEMBL document CHEMBL1128245, “Dual-acting thromboxane receptor antagonist/synthase inhibitors: synthesis and biological properties of [2-substituted-4-(3-pyridyl)-1,3-dioxan-5-yl] alkenoic acids” (J Med Chem, 1995).
